Assay results: ChEMBL document CHEMBL1137402, “Synthesis and biological evaluation of 2-(3',4',5'-trimethoxybenzoyl)-3-amino 5-aryl thiophenes as a new class of tubulin inhibitors” (J Med Chem, 2006)
Calls of active or inactive are those of the source. The calls are words filed in the database; no cut-off is given here.

Tests used:
Tubulin = experiment: Inhibition of tubulin polymerization; type: functional, Homo sapiens
Procedure, shortened: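 Tubulin assembly assay with tubulin at 10 µM. IC50 taken for inhibition of polymerization.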

Tubulin (Homo sapiens) = Tubulin (Homo sapiens) (UniProt P68371+Q9H4B7+P0DPH7+P68366+Q13509+Q71U36+P04350+Q3ZCM7+P07437+P68363+Q9BQE3+Q6PEY2+Q13885+Q9BVA1+Q9BUF5); experiment: Inhibition of [3H]colchicine binding to tubulin at 1 uM; type: protein-complex assay
Procedure, shortened: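 Binding of [3H]colchicine to tubulin. Tubulin at 1 µM, [3H]colchicine at 5 µM, inhibitor at 1 µM. Read-out is percent inhibition of colchicine binding.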

L1210 = experiment: Antiproliferative activity against mouse L1210 cells; type: functional, cell-based
Procedure, shortened: (§1)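 Tumor cell proliferation assay. IC50 is the compound concentration giving 50% inhibition of proliferation, taken from dose-response curves. Reported as mean ± SE from at least three independent experiments.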

FM3A = experiment: Antiproliferative activity against mouse FM3A cells; type: functional, cell-based
MOLT-4 = experiment: Antiproliferative activity against human Molt4/C8 cells; type: functional, cell-based; procedure, shortened: as §1
CCRF-CEM = experiment: Antiproliferative activity against human CEM cells; type: functional, cell-based
HL-60 [1] = experiment: Cell cycle arrest in HL60 cells by accumulation at G2/M phase at 20 nM; type: functional, cell-based; details: Homo sapiens
Procedure, shortened: (§2)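 HL60 acute myeloblastic leukemia cells exposed to compound for 24 h, then stained with propidium iodide and analyzed by flow cytometry. Populations scored in sub-G0-G1 (apoptotic), G0-G1, S and G2-M phases, relative to untreated control cells.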

HL-60 [2] = experiment: Cell cycle arrest at HL60 cells by accumulation at sub G0/G1 phase at 20 nM; type: functional, cell-based; details: Homo sapiens; procedure, shortened: as §2
HL-60 [3] = experiment: Cell cycle arrest in HL60 cells by accumulation at G2/M phase at 15 nM; type: functional, cell-based; details: Homo sapiens; procedure, shortened: as §2
HL-60 [4] = experiment: Induction of apoptosis in HL60 cells by arrest at sub G0/G1 phase at 15 nM; type: functional, cell-based; details: Homo sapiens; procedure, shortened: as §2
HL-60 [5] = experiment: Cell cycle arrest in HL60 cells by accumulation at S phase at 8 nM; type: functional, cell-based; details: Homo sapiens; procedure, shortened: as §2
HL-60 [6] = experiment: Cell cycle arrest in HL60 cells by accumulation at G2/M phase at 8 nM; type: functional, cell-based; details: Homo sapiens; procedure, shortened: as §2
HL-60 [7] = experiment: Cell cycle arrest in HL60 cells by accumulation at G2/M phase at 40 nM; type: functional, cell-based; details: Homo sapiens; procedure, shortened: as §2
HL-60 [8] = experiment: Induction of apoptosis in HL60 cells by arrest at sub G0/G1 phase at 8 nM; type: functional, cell-based; details: Homo sapiens; procedure, shortened: as §2

Row | Compound | IC50 (Tubulin) | inhibition (Tubulin (Homo sapiens)) | IC50 (L1210) | IC50 (FM3A) | IC50 (MOLT-4) | IC50 (CCRF-CEM) | also measured
1 | COc1cc(C(=O)c2cc(-c3ccccc3)sc2N)cc(OC)c1OC | 1300 nM | 77% | – | – | – | – | –
2 | CCOc1ccc(-c2cc(N)c(C(=O)c3cc(OC)c(OC)c(OC)c3)s2)cc1 | – | – | 590 nM | 510 nM | 240 nM | 270 nM | –
3 | COc1cc(C(=O)c2sc(-c3cc(OC)c(OC)c(OC)c3)cc2N)cc(OC)c1OC | – | – | 2300 nM | 3500 nM | 1200 nM | 840 nM | –
4 | COc1cc(C(=O)c2sc(-c3ccsc3)cc2N)cc(OC)c1OC | 1300 nM | 81% | 12 nM | 3.7 nM | 8.8 nM | 9.6 nM | Activity (HL-60 [1]): Active; Activity (HL-60 [2]): Active
5 | COc1cc(C(=O)c2sc(-c3ccc(C)cc3)cc2N)cc(OC)c1OC | 1100 nM | 80% | 18 nM | 16 nM | 16 nM | 15 nM | –
6 | COc1ccc(-c2cc(N)c(C(=O)c3cc(OC)c(OC)c(OC)c3)s2)cc1 | 1100 nM | 60% | 45 nM | 31 nM | 18 nM | 19 nM | –
7 | COc1cc(C(=O)c2sc(-c3ccc(Br)cc3)cc2N)cc(OC)c1OC | – | – | 100 nM | 150 nM | 92 nM | 86 nM | –
8 | COc1cc(C(=O)c2sc(-c3cccc([N+](=O)[O-])c3)cc2N)cc(OC)c1OC | 970 nM | 74% | 11 nM | 17 nM | 7.5 nM | 5.9 nM | Activity (HL-60 [3]): Active; Activity (HL-60 [4]): Active
9 | COc1cc(C(=O)c2sc(-c3ccccc3Cl)cc2N)cc(OC)c1OC | 1200 nM | 76% | 20 nM | 34 nM | 17 nM | 16 nM | –
10 | COc1cc(C(=O)c2sc(-c3ccc(C(F)(F)F)cc3)cc2N)cc(OC)c1OC | – | – | 370 nM | 540 nM | 250 nM | 270 nM | –
11 | COc1cc(C(=O)c2sc(-c3ccc(Cl)c(Cl)c3)cc2N)cc(OC)c1OC | – | – | 260 nM | 400 nM | 270 nM | 290 nM | –
12 | COc1cc(C(=O)c2sc(-c3ccccc3)cc2N)cc(OC)c1OC | 1200 nM | 81% | 11 nM | 13 nM | 5.3 nM | 4.5 nM | Activity (HL-60 [5]): Active; Activity (HL-60 [6]): Active; Activity (HL-60 [7]): Active; Activity (HL-60 [8]): Active
13 | COc1cc(C(=O)c2sc(-c3ccc(I)cc3)cc2N)cc(OC)c1OC | – | – | 400 nM | 420 nM | 190 nM | 150 nM | –
14 | COc1cc(C(=O)c2sc(-c3ccc(F)cc3)cc2N)cc(OC)c1OC | 1500 nM | 70% | 20 nM | 16 nM | 12 nM | 15 nM | –
15 | COc1cc(C(=O)c2sc(-c3ccc([N+](=O)[O-])cc3)cc2N)cc(OC)c1OC | – | – | 100 nM | 64 nM | 110 nM | 99 nM | –
16 | COc1cccc(-c2cc(C(=O)c3cc(OC)c(OC)c(OC)c3)c(N)s2)c1 | 1200 nM | – | – | – | – | – | –
17 | COc1cc(C(=O)c2sc(-c3ccc(-c4ccccc4)cc3)cc2N)cc(OC)c1OC | – | – | > 10000 nM | > 10000 nM | > 10000 nM | > 10000 nM | –
18 | COc1ccc(/C=C\c2cc(OC)c(OC)c(OC)c2)cc1O [COMBRETASTATIN A4] | – | – | 2.8 nM | – | 1.6 nM | – | –
19 | COc1ccc(-c2cc(N)c(C(=O)c3cc(OC)c(OC)c(OC)c3)s2)cc1OC | 1100 nM | 53% | 40 nM | 72 nM | 20 nM | 20 nM | –
20 | COc1cc(C(=O)c2cc(-c3ccc(C)cc3)sc2N)cc(OC)c1OC | 800 nM | 90% | – | – | – | – | –
21 | COc1ccc(-c2cc(C(=O)c3cc(OC)c(OC)c(OC)c3)c(N)s2)cc1 | 1100 nM | – | – | – | – | – | –
22 | COc1cccc(-c2cc(N)c(C(=O)c3cc(OC)c(OC)c(OC)c3)s2)c1 | 640 nM | 81% | 22 nM | 36 nM | 17 nM | 16 nM | –
23 | COc1cc(C(=O)c2cc(-c3ccc(F)cc3)sc2N)cc(OC)c1OC | 860 nM | – | – | – | – | – | –
24 | COc1cc(C(=O)c2sc(-c3cccs3)cc2N)cc(OC)c1OC | 1200 nM | 80% | 9.8 nM | 1.7 nM | 8.9 nM | 9.4 nM | Activity (HL-60 [1]): Active; Activity (HL-60 [2]): Active
25 | COc1cc(C(=O)c2sc(-c3ccncc3)cc2N)cc(OC)c1OC | – | – | 180 nM | 150 nM | 88 nM | 110 nM | –
26 | COc1cc(C(=O)c2sc(-c3ccc(Cl)cc3)cc2N)cc(OC)c1OC | – | – | 93 nM | 90 nM | 77 nM | 70 nM | –
